The values that follow come from ChEMBL document CHEMBL4014338, “Discovery of Small Molecules as Multi-Toll-like Receptor Agonists with Proinflammatory and Anticancer Activities” (J Med Chem, 2017).

Holding throughout (format): functional
Test [1] has as its system HeLa. In words: Induction of apoptosis in human HeLa cells at 10 to 40 uM after 24 hrs by Annexin V-FITC/propidium iodide staining based flow cytometry (reference value: 10%). The gist of the method:
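HeLa cells seeded at 3 × 10^5/well and attached 24 h, treated 24 h with 10, 20, 30 or 40 μM (DMSO or poly I:C 5 μg/mL as controls). Harvested with EDTA-free trypsin, washed twice in PBS, stained with annexin V-FITC/PI, and analyzed by flow cytometry. Early plus late apoptotic percentages reported as mean ± SD of three experiments.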
Background: A flow cytometer gives signals particle by particle.

In test [2] the test system is HeLa. In words: Cell cycle arrest in human HeLa cells assessed as accumulation at G0/G1 phase at 20 uM after 24 hrs by propidium iodide staining based flow cytometry (reference value: 52%).
In test [3] the test system is HeLa. Nature of the test: Cell cycle arrest in human HeLa cells assessed as accumulation at G0/G1 phase at 10 uM after 24 hrs by propidium iodide staining based flow cytometry (reference value: 52%).

For `O=[N+]([O-])c1ccc(COc2cc3c(cc2OCc2ccc([N+](=O)[O-])cc2)OC2(C=C3)CCOCC2)cc1`, the Activity in the test with HeLa [1] came to 17%; with HeLa [2], 43%; with HeLa [3], 46%.
